Source: ChEMBL document CHEMBL2150928, “Symmetric kv1.5 blockers discovered by focused screening” (ACS Med Chem Lett, 2012)
≈ marks a conversion by molar mass, not a printed value. Calls of active or inactive are those of the source. No cut-off for these calls is given here.

Assays:
[1] = target: Potassium voltage-gated channel subfamily A member 5 (Homo sapiens, UniProt P22460); assay: Inhibition of human Kv1.5 ion channel after 3 mins by high-throughput planar patch clamp assay
How it was run: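 Electrophysiology run on IonWorks high-throughput planar patch clamp, following a previously published method. IC50 values come from concentration-response testing of compounds retested for LC/MS purity.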

[2] = target: Voltage-gated inwardly rectifying potassium channel KCNH2 (Homo sapiens, UniProt Q12809); assay: Inhibition of human ERG expressed in CHOK1 cells; type: cell-based, CHO-K1
Sequence of Voltage-gated inwardly rectifying potassium channel KCNH2 (Q12809 whole entry): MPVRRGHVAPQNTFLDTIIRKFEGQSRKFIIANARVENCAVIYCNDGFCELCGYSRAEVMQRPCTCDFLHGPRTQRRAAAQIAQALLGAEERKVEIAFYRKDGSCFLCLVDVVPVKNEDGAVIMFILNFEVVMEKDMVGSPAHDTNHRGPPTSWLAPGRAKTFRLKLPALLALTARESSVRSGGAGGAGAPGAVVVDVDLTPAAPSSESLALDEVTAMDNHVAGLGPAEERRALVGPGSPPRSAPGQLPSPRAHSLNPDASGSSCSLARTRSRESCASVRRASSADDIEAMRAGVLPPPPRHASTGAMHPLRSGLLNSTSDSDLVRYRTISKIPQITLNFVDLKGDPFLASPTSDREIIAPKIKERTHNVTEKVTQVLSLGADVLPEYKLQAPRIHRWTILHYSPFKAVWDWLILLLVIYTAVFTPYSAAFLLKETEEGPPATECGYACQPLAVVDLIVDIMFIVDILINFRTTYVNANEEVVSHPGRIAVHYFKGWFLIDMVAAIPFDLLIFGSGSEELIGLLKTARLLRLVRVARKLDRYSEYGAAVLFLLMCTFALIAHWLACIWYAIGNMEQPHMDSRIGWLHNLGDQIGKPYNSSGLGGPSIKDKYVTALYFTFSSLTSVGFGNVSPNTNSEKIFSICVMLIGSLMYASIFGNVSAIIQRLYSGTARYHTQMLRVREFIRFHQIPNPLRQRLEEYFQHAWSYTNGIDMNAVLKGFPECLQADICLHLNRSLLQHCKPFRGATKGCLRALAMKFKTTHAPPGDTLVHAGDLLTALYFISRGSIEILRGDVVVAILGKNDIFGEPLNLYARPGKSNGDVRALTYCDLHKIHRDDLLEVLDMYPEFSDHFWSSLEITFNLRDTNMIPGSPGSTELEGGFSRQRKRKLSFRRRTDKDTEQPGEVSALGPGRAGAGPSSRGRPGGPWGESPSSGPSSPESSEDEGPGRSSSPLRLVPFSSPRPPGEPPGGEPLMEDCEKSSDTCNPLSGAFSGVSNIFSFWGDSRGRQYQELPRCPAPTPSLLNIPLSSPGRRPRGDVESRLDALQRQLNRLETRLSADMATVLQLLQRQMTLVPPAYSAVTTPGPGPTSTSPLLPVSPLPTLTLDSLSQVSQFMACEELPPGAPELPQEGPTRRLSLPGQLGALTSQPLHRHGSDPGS

[3] = Octanol-water distribution coefficient, log D of the compound at pH 7.4 by shake-flask method; type: physicochemical
[4] = Dissociation constant, pKa of the compound; type: physicochemical
[5] = Aqueous solubility of the compound at pH 7.4 after 24 hrs; type: physicochemical; conditions: aqueous medium
Cytochrome P450 3A4 = Cytochrome P450 3A4 (Homo sapiens, UniProt P08684); assay: Inhibition of human recombinant CYP3A4 expressed in Escherichia coli; type: ADME
Sequence of Cytochrome P450 3A4 (P08684 whole entry): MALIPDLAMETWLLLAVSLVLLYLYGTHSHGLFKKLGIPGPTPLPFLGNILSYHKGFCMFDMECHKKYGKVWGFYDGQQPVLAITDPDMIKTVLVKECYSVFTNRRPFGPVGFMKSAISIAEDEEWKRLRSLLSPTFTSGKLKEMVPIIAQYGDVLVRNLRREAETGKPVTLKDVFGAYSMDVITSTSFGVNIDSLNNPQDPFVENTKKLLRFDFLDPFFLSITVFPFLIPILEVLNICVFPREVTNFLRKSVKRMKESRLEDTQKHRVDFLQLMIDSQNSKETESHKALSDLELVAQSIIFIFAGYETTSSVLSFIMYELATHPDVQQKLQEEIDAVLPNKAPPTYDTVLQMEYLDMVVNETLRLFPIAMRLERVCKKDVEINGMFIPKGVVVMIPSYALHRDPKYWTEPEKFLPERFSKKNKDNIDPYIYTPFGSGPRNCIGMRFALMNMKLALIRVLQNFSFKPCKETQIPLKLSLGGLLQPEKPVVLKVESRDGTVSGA

Cytochrome P450 2D6 = Cytochrome P450 2D6 (Homo sapiens, UniProt P10635); assay: Inhibition of human recombinant CYP2D6 expressed in Escherichia coli; type: ADME
Sequence of Cytochrome P450 2D6 (P10635 whole entry): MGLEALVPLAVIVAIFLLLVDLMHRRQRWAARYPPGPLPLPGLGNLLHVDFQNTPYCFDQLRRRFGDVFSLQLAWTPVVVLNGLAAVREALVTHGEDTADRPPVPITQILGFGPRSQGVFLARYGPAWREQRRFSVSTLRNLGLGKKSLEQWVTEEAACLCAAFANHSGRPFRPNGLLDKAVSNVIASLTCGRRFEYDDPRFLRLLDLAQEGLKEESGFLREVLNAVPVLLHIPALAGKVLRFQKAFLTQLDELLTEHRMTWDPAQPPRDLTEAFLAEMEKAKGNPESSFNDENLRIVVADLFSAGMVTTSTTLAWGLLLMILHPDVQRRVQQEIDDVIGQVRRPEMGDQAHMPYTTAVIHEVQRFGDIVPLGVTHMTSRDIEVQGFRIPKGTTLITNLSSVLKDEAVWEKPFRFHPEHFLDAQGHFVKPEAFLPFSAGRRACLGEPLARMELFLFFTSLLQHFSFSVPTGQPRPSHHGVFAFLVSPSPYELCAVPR

[6] = Intrinsic clearance in human liver microsomes at 50 uM up to 45 mins; type: ADME, Microsome; conditions: read-out: CLH
[7] = Intrinsic clearance in human hepatocytes assessed per million cells; type: ADME, cell-based, Hepatocyte; conditions: read-out: CLH
[8] = Apparent permeability from apical to basolateral side of human Caco2 cells; type: ADME, cell-based; conditions: Caco-2
[9] = Fraction unbound in human plasma; type: ADME, cell-free
[10] = Oral bioavailability in rat; type: ADME, organism-based; conditions: in vivo
[11] = Clearance in iv dosed rat; type: ADME, organism-based; conditions: in vivo
[12] = Half life in iv dosed rat; type: ADME, organism-based; conditions: in vivo
[13] = Volume of distribution at steady state in iv dosed rat; type: ADME, organism-based; conditions: in vivo, read-out: Vdss

Sequence of Potassium voltage-gated channel subfamily A member 5 (P22460 whole entry): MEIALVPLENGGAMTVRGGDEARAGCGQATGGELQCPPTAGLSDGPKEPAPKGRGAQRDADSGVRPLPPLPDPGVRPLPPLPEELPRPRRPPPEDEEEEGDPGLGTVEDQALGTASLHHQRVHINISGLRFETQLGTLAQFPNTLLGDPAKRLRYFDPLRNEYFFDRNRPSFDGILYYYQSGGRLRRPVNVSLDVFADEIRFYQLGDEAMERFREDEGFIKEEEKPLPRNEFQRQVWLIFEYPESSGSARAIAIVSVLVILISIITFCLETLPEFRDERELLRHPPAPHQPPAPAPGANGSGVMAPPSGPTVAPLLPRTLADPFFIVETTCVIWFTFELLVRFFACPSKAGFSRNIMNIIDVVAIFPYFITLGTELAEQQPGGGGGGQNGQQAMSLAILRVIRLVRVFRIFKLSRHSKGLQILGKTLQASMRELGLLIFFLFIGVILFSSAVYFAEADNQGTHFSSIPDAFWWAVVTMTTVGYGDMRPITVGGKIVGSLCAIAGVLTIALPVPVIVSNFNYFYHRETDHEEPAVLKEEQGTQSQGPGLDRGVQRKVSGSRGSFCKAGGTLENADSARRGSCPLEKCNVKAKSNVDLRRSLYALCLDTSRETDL

**Q.** Which results are given for `c1ccc([C@@H]([C@H](c2ccccc2)N2CCCC2)N2CCCC2)cc1`?
**A.** IC50 [1]: 300 nM; IC50 [2]: 31.6 µM; logD [3]: 3.3; pKa [4]: 10.5; solubility at 24 h [5]: 100 µM (≈ 32 µg/mL); IC50 (Cytochrome P450 3A4): 12.6 µM; IC50 (Cytochrome P450 2D6): 316 nM; microsomal CLint at 50 µM [6]: 21.6 µL/min/mg; hepatocyte CLint [7]: < 4 µL/min/1e6 cells; Papp A→B [8]: 13.3 ×10⁻⁶ cm/s; fraction unbound [9]: 0.17; bioavailability [10]: 48.9%; clearance [11]: 10.8 mL/min/kg; half-life [12]: 426 min; Vd [13]: 6.4 L/kg

**Q.** With `O=C(Cc1ccccc1)N[C@@H](c1ccccc1)[C@@H](O)c1ccccc1` as the molecule, how does the inhibition [1] read?
**A.** inactive

**Q.** Which logD [3] does the source give for `CC(C)[C@@H]1CC[C@@H](C)C[C@@H]1P(=O)(c1ccccc1)c1ccccc1` here?
**A.** 6

**Q.** With `c1ccc([C@H]([C@@H](c2ccccc2)N2CCCCC2)N2CCCCC2)cc1` as the molecule, how does the IC50 [1] read?
**A.** 200 nM

**Q.** And the IC50 [2]?
**A.** 25.1 µM

**Q.** What about the logD [3] of the same molecule?
**A.** 4

**Q.** What about the pKa [4] of the same molecule?
**A.** 11

**Q.** And the solubility at 24 h [5]?
**A.** 95 µM (≈ 33.1 µg/mL)

**Q.** What about the IC50 (Cytochrome P450 3A4) of the same molecule?
**A.** 20 µM

**Q.** And the IC50 (Cytochrome P450 2D6)?
**A.** 126 nM

**Q.** And the microsomal CLint at 50 µM [6]?
**A.** 14.1 µL/min/mg

**Q.** What about the hepatocyte CLint [7] of the same molecule?
**A.** < 4 µL/min/1e6 cells

**Q.** What about the Papp A→B [8] of the same molecule?
**A.** 10.3 ×10⁻⁶ cm/s

**Q.** What about the fraction unbound [9] of the same molecule?
**A.** 0.065

**Q.** What about the bioavailability [10] of the same molecule?
**A.** 103%

**Q.** And the clearance [11]?
**A.** 13.1 mL/min/kg

**Q.** What about the half-life [12] of the same molecule?
**A.** 906 min

**Q.** What about the Vd [13] of the same molecule?
**A.** 16.4 L/kg

**Q.** Which results are given for `c1ccc([C@@H]([C@H](c2ccccc2)N2CCCCC2)N2CCCCC2)cc1`?
**A.** IC50 [1]: 200 nM; IC50 [2]: 31.6 µM; logD [3]: 4.1; pKa [4]: 11.4; solubility at 24 h [5]: 81 µM (≈ 28.2 µg/mL); IC50 (Cytochrome P450 3A4): 15.8 µM; IC50 (Cytochrome P450 2D6): 316 nM; microsomal CLint at 50 µM [6]: 17.6 µL/min/mg; hepatocyte CLint [7]: < 4 µL/min/1e6 cells; Papp A→B [8]: 10.2 ×10⁻⁶ cm/s; fraction unbound [9]: 0.099; bioavailability [10]: 26.6%

**Q.** For `O[C@@H](c1ccccc1)[C@H](c1ccccc1)N1CCOCC1`, which inhibition [1] is on record?
**A.** inactive

**Q.** With `OC(c1ccccc1)C(NC1CCCCC1)c1ccccc1` (centres undefined) as the molecule, how does the inhibition [1] read?
**A.** inactive

**Q.** Which inhibition [1] does the source give for `CC(=O)NC(c1ccccc1)C(O)c1ccccc1` (centres undefined) here?
**A.** inactive

**Q.** For `OC(c1ccccc1)C(c1ccccc1)N1CCNCC1` (centres undefined), which inhibition [1] is on record?
**A.** inactive

**Q.** Which inhibition [1] does the source give for `O[C@@H](c1ccccc1)[C@H](c1ccccc1)N1CCCC1` here?
**A.** inactive

**Q.** Which inhibition [1] does the source give for `CN(C)[C@@H](c1ccccc1)[C@@H](O)c1ccccc1` here?
**A.** inactive

**Q.** Which inhibition [1] does the source give for `NC(c1ccccc1)C(O)c1ccccc1` (centres undefined) here?
**A.** inactive

**Q.** Which inhibition [1] does the source give for `c1ccc(C2NCCOC2c2ccccc2)cc1` (centres undefined) here?
**A.** inactive

**Q.** For `c1ccc([C@H]([C@@H](c2ccccc2)N2CCCC2)N2CCCC2)cc1`, which IC50 [1] is on record?
**A.** 600 nM

**Q.** What about the IC50 [2] of the same molecule?
**A.** 31.6 µM

**Q.** What about the logD [3] of the same molecule?
**A.** 3.2

**Q.** What about the pKa [4] of the same molecule?
**A.** 10.4

**Q.** What about the solubility at 24 h [5] of the same molecule?
**A.** 92 µM (≈ 29.5 µg/mL)

**Q.** What about the IC50 (Cytochrome P450 3A4) of the same molecule?
**A.** 12.6 µM

**Q.** What about the IC50 (Cytochrome P450 2D6) of the same molecule?
**A.** 200 nM

**Q.** And the microsomal CLint at 50 µM [6]?
**A.** 12 µL/min/mg

**Q.** What about the hepatocyte CLint [7] of the same molecule?
**A.** < 4 µL/min/1e6 cells

**Q.** And the Papp A→B [8]?
**A.** 14 ×10⁻⁶ cm/s

**Q.** What about the fraction unbound [9] of the same molecule?
**A.** 0.17

**Q.** And the bioavailability [10]?
**A.** 15.6%

**Q.** And the clearance [11]?
**A.** 91.8 mL/min/kg

**Q.** And the half-life [12]?
**A.** 60 min

**Q.** What about the Vd [13] of the same molecule?
**A.** 7.9 L/kg

**Q.** For `O[C@@H](c1ccccc1)[C@@H](c1ccccc1)N1CCCCC1`, which inhibition [1] is on record?
**A.** inactive

**Q.** For `CCCOc1ccc(C(O)C(c2ccccc2)N2CCCC2)cc1` (centres undefined), which inhibition [1] is on record?
**A.** inactive
